These results are taken from ChEMBL document CHEMBL2146436, “Synthesis and pharmacological investigation of azaphthalazinone human histamine H(1) receptor antagonists” (Bioorg Med Chem, 2012).

As usually defined, the logD is lipophilicity at a set pH, counting ionised and neutral species. A low value points to a more hydrophilic compound. Broadly, the Ki is a dissociation constant, usually derived from enzyme kinetics or from competition with a known ligand. Broadly, the IC50 is the concentration needed to halve the response being measured. Read a high IC50 as weaker potency.

Each structure is given as a SMILES string.

Series [1] concerns CHO. In words: Selectivity ratio of pKi for human H3 receptor expressed in CHO cells to pKi for human H1 receptor expressed in CHO cells. It counts as cell-based. The essentials:
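Ratio of two pKi values. The H3 pKi comes from membranes of CHO cells transfected with cloned human H3 receptor, read as reduction of histamine-stimulated GTPγS binding by scintillation proximity detection. The H1 pKi comes from intact CHO cells expressing recombinant human H1, read as inhibition of agonist-induced calcium mobilisation (Fluo-4AM dye, FLIPR plate-based imaging).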

The nature of series [2]: Lipophilicity, log D of compound at pH 7.4. It counts as physicochemical. Conditions: buffer.
The target of series [3] is Histamine H3 receptor (Homo sapiens, UniProt Q9Y5N1). Nature of the series: Antagonist activity at human H3 receptor expressed in CHO cells assessed as inhibition of histamine-induced GTPgamma[S] binding by scintillation proximity assay. In kind it is functional, cell-based. A general note: Binding of GTPγS marks nucleotide exchange on a G protein.
Chain of Histamine H3 receptor (Q9Y5N1 whole entry): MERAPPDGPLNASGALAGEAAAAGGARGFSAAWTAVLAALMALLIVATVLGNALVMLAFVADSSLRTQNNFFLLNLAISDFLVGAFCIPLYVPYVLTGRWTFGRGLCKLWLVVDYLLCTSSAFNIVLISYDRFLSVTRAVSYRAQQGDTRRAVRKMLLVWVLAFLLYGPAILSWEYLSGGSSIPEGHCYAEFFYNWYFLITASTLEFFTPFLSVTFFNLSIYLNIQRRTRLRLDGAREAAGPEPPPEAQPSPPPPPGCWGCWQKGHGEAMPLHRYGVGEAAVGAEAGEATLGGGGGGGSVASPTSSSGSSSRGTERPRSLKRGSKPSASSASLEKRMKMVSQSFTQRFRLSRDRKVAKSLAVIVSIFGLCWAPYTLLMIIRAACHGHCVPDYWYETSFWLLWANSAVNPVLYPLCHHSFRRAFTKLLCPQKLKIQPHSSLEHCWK
For series [4], the system named is CHO. Nature of the series: Selectivity ratio of pKi for human H3 receptor expressed in CHO cells to pKi for human adrenergic alpha1A receptor expressed in rat fibroblast. In kind it is cell-based. An outline of the steps: (§1)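 Ratio of two pKi values. The H3 pKi comes from membranes of CHO cells transfected with cloned human H3, read as reduction of histamine-stimulated GTPγS binding by scintillation proximity detection. The α1A or α1B pKi comes from intact Rat1 fibroblast cells expressing that receptor, read by plate-based calcium imaging.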

Series [5] addresses T1, Alpha-1B adrenergic receptor (Homo sapiens, UniProt P35368).
T1 sequence (P35368 whole entry): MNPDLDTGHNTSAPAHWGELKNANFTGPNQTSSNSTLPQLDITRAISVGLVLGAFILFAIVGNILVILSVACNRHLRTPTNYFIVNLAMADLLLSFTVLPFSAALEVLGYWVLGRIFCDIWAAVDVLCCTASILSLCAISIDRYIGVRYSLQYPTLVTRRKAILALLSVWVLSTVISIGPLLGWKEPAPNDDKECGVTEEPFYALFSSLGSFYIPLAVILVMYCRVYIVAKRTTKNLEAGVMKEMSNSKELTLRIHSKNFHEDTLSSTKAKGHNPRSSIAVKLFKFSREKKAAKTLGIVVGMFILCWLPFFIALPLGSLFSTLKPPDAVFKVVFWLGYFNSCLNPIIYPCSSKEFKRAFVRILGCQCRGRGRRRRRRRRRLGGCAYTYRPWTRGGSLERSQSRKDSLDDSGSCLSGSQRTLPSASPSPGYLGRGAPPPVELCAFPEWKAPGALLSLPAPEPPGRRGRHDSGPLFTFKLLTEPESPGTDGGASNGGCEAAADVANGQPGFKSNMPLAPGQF
Nature of the series: Antagonist activity at human adrenergic alpha1B receptor expressed in rat fibroblasts by plate-based calcium imaging. In kind it is functional. An outline of the steps:
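Plate-based calcium imaging in intact Rat1 fibroblast cells expressing the α1B adrenoceptor. Antagonist affinity is expressed as pKi, with the number of determinations given.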

Series [6] concerns CHO. Nature of the series: Selectivity ratio of pKi for human H3 receptor expressed in CHO cells to pKi for human adrenergic alpha1B receptor expressed in rat fibroblast. It counts as cell-based. The essentials: as §1
In series [7] the target is T2, Alpha-1A adrenergic receptor (Homo sapiens, UniProt P35348).
T2 sequence (P35348 whole entry): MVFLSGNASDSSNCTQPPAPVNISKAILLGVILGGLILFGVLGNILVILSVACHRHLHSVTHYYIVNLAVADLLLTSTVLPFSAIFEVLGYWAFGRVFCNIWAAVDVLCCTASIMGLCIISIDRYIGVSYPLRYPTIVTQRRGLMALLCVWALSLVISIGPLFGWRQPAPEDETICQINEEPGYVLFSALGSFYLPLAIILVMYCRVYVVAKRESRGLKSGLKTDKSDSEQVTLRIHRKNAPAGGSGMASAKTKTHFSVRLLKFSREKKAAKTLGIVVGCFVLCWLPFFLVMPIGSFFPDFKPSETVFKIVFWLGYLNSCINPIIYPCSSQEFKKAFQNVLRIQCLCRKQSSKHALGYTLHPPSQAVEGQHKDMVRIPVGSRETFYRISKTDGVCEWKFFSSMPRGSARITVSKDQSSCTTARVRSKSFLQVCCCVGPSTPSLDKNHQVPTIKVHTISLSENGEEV
Nature of the series: Antagonist activity at human adrenergic alpha1A receptor expressed in rat fibroblasts by plate-based calcium imaging. In kind it is functional.

Series [8] concerns the target T3, Histamine H1 receptor (Homo sapiens, UniProt P35367). In words: Antagonist activity at human H1 receptor expressed in CHO cells assessed as inhibition of calcium mobilization by FLIPR assay. In kind it is functional, cell-based. An outline of the steps: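 Intact CHO cells expressing recombinant human H1 receptor were loaded with Fluo-4AM. Inhibition of agonist-induced calcium mobilisation was read in a plate-based FLIPR instrument and expressed as pKi, with the number of determinations given.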
A general note: Calcium flux is commonly read through the fluorescence of an indicator in the cells.

The target in series [9] is T3, Histamine H1 receptor. In words: Antagonist activity against human CHO cells H1 receptor at 100 nM after 30 mins by FLIPR assay. In kind it is functional, cell-based. The following applies: read-out: pA2 (converted). An outline of the steps: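 Modified lower-throughput FLIPR assay in CHO cells expressing recombinant human H1. Histamine concentration–response curves were run without antagonist and with a single 100 nM antagonist concentration after 30 min incubation. EC50 values came from a four-parameter logistic fit. pA2 = log(DR−1) − log[B], where DR is the ratio of the EC50 with antagonist to the control EC50. Values are mean ± SEM, with SD given when n<3.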

Series [10] has as its target Voltage-gated inwardly rectifying potassium channel KCNH2 (Homo sapiens, UniProt Q12809). In words: Displacement of [3H]dofetilide from human ERG. (In general: In a radioligand displacement assay an active substance lowers the binding of a labelled ligand.)

T3 sequence (P35367 whole entry): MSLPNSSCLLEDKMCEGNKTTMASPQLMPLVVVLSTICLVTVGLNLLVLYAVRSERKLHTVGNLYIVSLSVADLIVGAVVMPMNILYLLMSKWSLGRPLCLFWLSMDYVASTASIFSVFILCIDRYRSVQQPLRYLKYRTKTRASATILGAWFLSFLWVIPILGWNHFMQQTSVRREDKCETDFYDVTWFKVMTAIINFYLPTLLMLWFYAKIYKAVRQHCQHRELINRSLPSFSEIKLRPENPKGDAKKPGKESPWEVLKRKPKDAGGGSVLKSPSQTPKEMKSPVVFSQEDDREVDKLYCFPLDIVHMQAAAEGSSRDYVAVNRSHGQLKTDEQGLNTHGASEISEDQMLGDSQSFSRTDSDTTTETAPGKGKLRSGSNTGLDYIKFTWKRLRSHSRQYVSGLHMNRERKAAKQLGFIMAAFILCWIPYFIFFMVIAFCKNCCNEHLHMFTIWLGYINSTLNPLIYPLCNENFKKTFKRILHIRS
Chain of Voltage-gated inwardly rectifying potassium channel KCNH2 (Q12809 whole entry): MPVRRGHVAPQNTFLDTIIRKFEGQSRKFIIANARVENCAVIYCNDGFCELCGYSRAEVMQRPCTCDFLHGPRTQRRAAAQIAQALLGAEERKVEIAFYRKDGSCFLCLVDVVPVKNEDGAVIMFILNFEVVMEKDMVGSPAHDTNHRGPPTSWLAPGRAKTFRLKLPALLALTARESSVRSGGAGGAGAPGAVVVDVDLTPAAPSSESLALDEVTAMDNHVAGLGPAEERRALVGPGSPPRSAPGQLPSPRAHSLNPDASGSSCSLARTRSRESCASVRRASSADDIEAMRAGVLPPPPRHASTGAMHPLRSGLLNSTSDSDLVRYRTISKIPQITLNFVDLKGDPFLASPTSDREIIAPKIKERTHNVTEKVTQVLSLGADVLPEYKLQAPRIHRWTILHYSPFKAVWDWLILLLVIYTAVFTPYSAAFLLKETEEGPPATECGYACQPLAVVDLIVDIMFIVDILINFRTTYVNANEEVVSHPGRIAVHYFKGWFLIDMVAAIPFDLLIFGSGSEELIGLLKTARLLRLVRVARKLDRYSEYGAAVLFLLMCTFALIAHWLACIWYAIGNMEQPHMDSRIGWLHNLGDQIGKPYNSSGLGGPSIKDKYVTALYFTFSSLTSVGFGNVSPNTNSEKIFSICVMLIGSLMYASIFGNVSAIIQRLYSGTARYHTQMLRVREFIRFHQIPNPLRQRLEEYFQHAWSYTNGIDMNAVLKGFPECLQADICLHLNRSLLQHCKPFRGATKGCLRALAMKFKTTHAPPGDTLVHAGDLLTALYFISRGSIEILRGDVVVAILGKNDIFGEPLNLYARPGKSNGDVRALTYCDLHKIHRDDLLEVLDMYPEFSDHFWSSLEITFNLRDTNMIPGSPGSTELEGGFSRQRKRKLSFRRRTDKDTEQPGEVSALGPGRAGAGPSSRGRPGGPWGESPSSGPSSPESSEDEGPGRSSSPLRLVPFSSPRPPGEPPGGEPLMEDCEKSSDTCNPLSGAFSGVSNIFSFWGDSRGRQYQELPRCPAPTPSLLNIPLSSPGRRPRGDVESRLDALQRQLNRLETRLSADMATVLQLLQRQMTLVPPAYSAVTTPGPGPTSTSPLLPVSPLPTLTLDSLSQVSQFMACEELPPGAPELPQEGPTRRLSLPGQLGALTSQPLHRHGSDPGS

As to `CCCCN1CCC[C@@H]1Cn1nc(Cc2ccc(Cl)cc2)c2cnccc2c1=O`, the Ratio pKi in series [1] came to 2.7; in series [4] it was 10; in series [6] it was 10. For the same compound, the pH-dependent lipophilicity (logD) in series [2] was found to be 3.2. Also, the Ki in series [3] was 631 nM; in series [5], 7.94 nM; in series [7] it was 6.31 nM; in [8], 0.398 nM. The Kb in series [9] was 0.1 nM. This compound also had an IC50 in series [10] of 50.1 nM.

In series [2], `CCCCN1CCC[C@@H]1Cn1nc(Cc2ccc(Cl)cc2)c2cccnc2c1=O` returned a logD of 2.8. Further, the inhibition constant Ki in [3] was 631 nM; in series [5], 100 nM; in series [7] it was 100 nM; in series [8], 0.631 nM. Besides, the Kb in series [9] is 0.316 nM.

Compound `COCCN1CCC[C@@H]1Cn1nc(Cc2ccc(Cl)cc2)c2ccccc2c1=O` yielded a pH-dependent lipophilicity (logD) in series [2] of 3.3. Further, the inhibition constant Ki in [3] is 398 nM; in series [5], 12.6 nM; in [7], 20 nM; in series [8], 0.513 nM.

Take `COCCN1CCC[C@@H]1Cn1nc(Cc2ccc(Cl)cc2)c2cccnc2c1=O`: in series [2], the log distribution coefficient (logD) was determined as 2.1. Further, the Ki in [3] was 631 nM; in [5], 316 nM; in series [7], 316 nM; in series [8], 1 nM. Moreover, in series [9], the Kb was 0.794 nM.

As to `CN1CCC[C@@H]1Cn1nc(Cc2ccc(Cl)cc2)c2cccnc2c1=O`, the logD in [2] was 1.7. Also, the Ki was 158 nM in series [5], 631 nM in [7] and 0.355 nM in [8]. For the same compound, the Kb in series [9] is 0.501 nM.

Consider `CN1CCC[C@@H]1Cn1nc(Cc2ccc(Cl)cc2)c2ccccc2c1=O`, for which, in series [2], the log distribution coefficient (logD) came to 3. For the same compound, the Ki in series [3] was 437 nM; in series [5], 10 nM; in series [7], 31.6 nM; in series [8] it was 0.162 nM. In [9], the Kb is 0.1 nM.

As to `O=c1c2ccncc2c(Cc2ccc(Cl)cc2)nn1C[C@H]1CCCN1CCCCc1ccc(OCCCN2CCCCCC2)cc1`, the Ratio pKi in series [1] came out at 2.7; in [4], 10; in series [6], 10. Moreover, the Ki in series [3] was 0.562 nM; in series [5], 39.8 nM; in series [7], 31.6 nM; in series [8] it was 17.4 nM. Besides, in series [9], the Kb is 1 nM. The IC50 in series [10] is 158 nM.

Take `CN1CCC[C@@H]1Cn1nc(Cc2ccc(Cl)cc2)c2ncccc2c1=O`: in series [2], the log distribution coefficient (logD) was found to be 2.7. In addition, the Ki in series [3] is 316 nM; in [5] it was 50.1 nM; in series [7] it was 200 nM; in series [8], 0.316 nM. The Kb in series [9] is 0.316 nM.

In [2], `CN1CCC[C@@H]1Cn1nc(Cc2ccc(Cl)cc2)c2cnccc2c1=O` registered a logD of 1.9. The figures for the Ki in series [3], in [7] and in series [8] were 398 nM, 12.6 nM and 0.347 nM, respectively. Also, the Kb in series [9] is 0.316 nM.

On to `CN1CCC[C@@H]1Cn1nc(Cc2ccc(Cl)cc2)c2ccncc2c1=O`, for which the logD in series [2] is 2.2. The results for the Ki in [3], in series [7] and in series [8] were 398 nM, 20 nM and 0.692 nM, respectively. Besides, the Kb in [9] is 2.51 nM.

For the compound `CN1CCCC(n2nc(Cc3ccc(Cl)cc3)c3ccccc3c2=O)CC1` (centres undefined) [AZELASTINE], in series [2], the log distribution coefficient (logD) worked out at 2.3. Also, the inhibitory constant (Ki) in [3] is 148 nM.

Compound `CN1CCC[C@@H]1Cn1nc(Cc2ccc(Cl)cc2)c2nccnc2c1=O` returned a pH-dependent lipophilicity (logD) in series [2] of 1.7. Moreover, the Ki in [3] was 631 nM; in [5] it was 251 nM; in [7], 398 nM; in series [8] it was 1.29 nM. Moreover, the Kb in series [9] is 3.98 nM.

With `CCCCN1CCC[C@@H]1Cn1nc(Cc2ccc(Cl)cc2)c2ncccc2c1=O`, the log distribution coefficient (logD) in series [2] is 3.4. Also, the Ki in series [3] was 631 nM; in [5] it was 20 nM; in series [7], 50.1 nM; in series [8] it was 0.631 nM.

In the case of `COCCN1CCC[C@@H]1Cn1nc(Cc2ccc(Cl)cc2)c2cnccc2c1=O`, the log distribution coefficient (logD) in [2] was 2.7. Moreover, the figures for the Ki in [5] and in series [8] were 10 nM and 0.251 nM, respectively. The Kb in series [9] was 0.251 nM.

Consider `CCCCN1CCC[C@@H]1Cn1nc(Cc2ccc(Cl)cc2)c2ccccc2c1=O`, for which the log distribution coefficient (logD) in series [2] was determined as 3.1. The Ki is 437 nM in series [3] and 0.912 nM in [8]. Besides, the Kb in series [9] is 0.0398 nM.

`COCCN1CCC[C@@H]1Cn1nc(Cc2ccc(Cl)cc2)c2ncccc2c1=O` returned a logD in series [2] of 2.9. Moreover, the Ki in series [5] is 39.8 nM; in series [7], 158 nM; in [8] it was 0.537 nM.

`O=c1c2ccccc2c(Cc2ccc(Cl)cc2)nn1C[C@H]1CCCN1CCCCc1ccc(OCCCN2CCCCCC2)cc1` [GSK-1004723] gave a logD in series [2] of 3.2.
